# Bioassay records as filed in PubChem BioAssay.
# NPY Y2 blocker: blocks the human neuropeptide Y Y2 receptor; NPY-Y2 expressing cells, antagonist mode; inhibition, % at 2.7 µM; actives 0.99% (n = 140,000); in the data active = inhibition above about 17%;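 note: 0% = vehicle with agonist challenge and 100% = reference antagonist with challenge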
# S1P4 agonist: human S1P4 receptor agonism. actives 0.35% (n = 220,000). S1P4-expressing cell line, agonist reporter assay. activation, % at 4.98 µM. AID 1509; in the data active = activation above about 11%;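 note: 0% = DMSO vehicle and 100% = reference agonist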
# Target sequence (O95977 whole entry, looked up): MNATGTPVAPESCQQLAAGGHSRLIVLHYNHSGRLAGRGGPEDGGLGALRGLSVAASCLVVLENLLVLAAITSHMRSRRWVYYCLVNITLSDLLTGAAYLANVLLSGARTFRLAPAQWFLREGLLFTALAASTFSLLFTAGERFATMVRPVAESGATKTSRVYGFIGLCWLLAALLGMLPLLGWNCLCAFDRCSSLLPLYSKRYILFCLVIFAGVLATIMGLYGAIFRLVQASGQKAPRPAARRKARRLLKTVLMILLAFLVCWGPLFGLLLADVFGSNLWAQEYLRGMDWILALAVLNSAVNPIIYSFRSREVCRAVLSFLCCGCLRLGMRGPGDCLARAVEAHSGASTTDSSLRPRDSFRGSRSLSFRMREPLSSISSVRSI
# S1P4 antagonist: antagonists of human S1P4 receptor; O95977; S1P4-expressing cells, antagonist mode, reporter read-out; inhibition, % at 4.98 µM; actives 0.26% (n = 220,000); in the data active = inhibition above about 29%;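 note: 0% = wells stimulated with agonist and 100% = vehicle wells without agonist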
# NPY Y1 blocker: blocks the human neuropeptide Y Y1 receptor. P25929. HEK293-CNG Y1 cells, membrane potential fluorescence; NPY at EC95, then isoproterenol. inhibition, % at 3.6 µM. actives 1% (n = 200,000). AID 1040;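 active = inhibition above the campaign mean inhibition of all tested compounds plus 3 SD, cut at about 20% in these data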;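 note: 0% = DMSO wells given NPY plus isoproterenol and 100% = isoproterenol alone without NPY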
# Target sequence (P25929 whole entry, looked up): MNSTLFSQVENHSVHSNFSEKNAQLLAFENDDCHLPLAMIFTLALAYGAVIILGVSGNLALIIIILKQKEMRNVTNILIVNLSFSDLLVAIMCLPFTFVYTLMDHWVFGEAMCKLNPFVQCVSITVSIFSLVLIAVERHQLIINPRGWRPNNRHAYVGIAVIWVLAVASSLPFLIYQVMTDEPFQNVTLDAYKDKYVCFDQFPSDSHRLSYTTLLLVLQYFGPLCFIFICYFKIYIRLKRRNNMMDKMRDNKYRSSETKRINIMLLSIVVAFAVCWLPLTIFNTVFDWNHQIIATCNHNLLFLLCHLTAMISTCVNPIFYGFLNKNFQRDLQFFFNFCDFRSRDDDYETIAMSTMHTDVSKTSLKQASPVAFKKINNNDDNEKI
#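 Test system – HEK293 Y1/CNG channel cell line · Also added – NPY agonist 25 nM, then isoproterenol 1 µM plus Ro 20-1724 25 µM · Compound dosing – one concentration, 3.6 µM, in 0.4% DMSO · Schedule – compound incubation 1 h at room temperature, readout 45 min post-stimulation · Technique – fluorescence, membrane potential probe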
# NPY1 pot ag: potentiates or activates human NPY-Y1 receptor; AID 1304; NPY-Y1 expressing cells, potentiator/agonist activation; activation, % at 3.6 µM; actives 0.37% (n = 220,000); P25929; in the data active = activation above about 33%, passing the limit was not always enough;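 note: cells stimulated with NPY at EC10 then isoproterenol at EC100; 0% = low agonist plus stimulus and 100% = saturating agonist plus stimulus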
# NPY-Y2 PAM-ag: potentiates or activates human NPY-Y2 receptor. P49146. cells expressing NPY-Y2, potentiator/agonist read-out. activation, % at 3.6 µM. actives 0.45% (n = 220,000). AID 1359; in the data active = activation above about 27%;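 note: cells stimulated with NPY near EC25 plus isoproterenol at EC100; 0% = vehicle plus submaximal agonist and 100% = vehicle plus saturating agonist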
# NPY-Y2 pot conf: confirmation of human NPY-Y2 receptor potentiators or agonists | cell-based NPY-Y2 potentiator/agonist assay | activation, % at 3.6 µM | actives 20% (n = 450) | shares compounds with NPY-Y2 PAM-ag; in the data active = activation above about 33%
# NPY-Y1 potentiator: NPY-Y1 potentiation or agonism as NPY-Y2 counter-screen; actives 20% (n = 450); AID 1651; shares compounds with NPY-Y2 PAM-ag; Y1 HEK293-CNG cells, membrane potential fluorescence; activation, % at 3.6 µM; in the data active = activation above about 45%;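 note: cells stimulated with submaximal NPY then isoproterenol with phosphodiesterase inhibitor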
# NPY-Y1 ag 2: activates human NPY-Y1, counter-screen for NPY-Y2 potentiators; shares compounds with NPY-Y2 PAM-ag; HEK293 Y1-CNGC, membrane potential fluorescence, agonism; activation, % at 3.6 µM; actives 37% (n = 450);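 active = activation above the mean of DMSO-only control wells plus 3 SD, cut at about 18% in these data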;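 note: cells stimulated with 1 µM isoproterenol plus the PDE inhibitor Ro 20-1724; 0% = isoproterenol with DMSO and no NPY and 100% = 40 nM NPY; Y1 agonists lower the membrane potential dye signal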
# CNGC inhibitor: counter-screen for NPY-Y2 potentiators: inhibitors of CNG channel activity; inhibition, % at 3.6 µM; HEK293-CNG parental, isoproterenol cAMP, membrane potential fluorescence; actives 32% (n = 450); shares compounds with NPY-Y2 PAM-ag;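 active = inhibition above the control-well mean plus 3 SD of those wells, cut at about 22% in these data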;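 note: 0% = DMSO with isoproterenol and 100% = DMSO without isoproterenol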
# Y2 agonist ctr: counter-screen for NPY-Y2 potentiators: agonists of human NPY-Y2 | shares compounds with NPY-Y2 PAM-ag | HEK293 Y2/CNGC cells, membrane potential fluorescence, agonist mode | activation, % at 3.6 µM | actives 56% (n = 450);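 active = activation above the mean of solvent-only control wells plus 3 SD, cut at about 10% in these data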;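 note: cells stimulated by isoproterenol with no NPY added so direct agonism is tested; 0% = DMSO with isoproterenol alone and 100% = NPY at EC100 plus isoproterenol; agonism lowers probe fluorescence through less cAMP and CNG channel opening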
# * = called active by the depositor; · = not tested or not shown. Shown are actives, neighbours in structure and some others; about 2.4% of the full set was active somewhere.
SMILES,NPY Y2 blocker,S1P4 agonist,S1P4 antagonist,NPY Y1 blocker,NPY1 pot ag,NPY-Y2 PAM-ag,NPY-Y2 pot conf,NPY-Y1 potentiator,NPY-Y1 ag 2,CNGC inhibitor,Y2 agonist ctr
COCCCn1c(O)c(/C=C2\N=C(C#N)C(=Nc3ccc(C)cc3)O2)sc1=S,·,1.4,-3.0,·,27.2,36.9*,19.4,9.5,-1.6,-4.1,27.2*
Cc1cc(C)n(-c2ccc(C(=O)Nc3ccc(S(=O)(=O)NCc4ccco4)cc3)cc2)n1,1.3,-0.1,-21.5,-1.9,5.5,37.9*,-1.9,-40.9,-26.2,-6.4,-9.3
Fc1ccc(Nc2c(-c3ccco3)nc3ccccn23)cc1,5.7,-1.2,-16.6,6.6,-1.0,32.4*,30.4,31.4,17.5*,16.8,22.4*
O=C(NC(Cc1c[nH]c2ccccc12)C(=O)O)c1ccco1 (configuration not stated),5.6,-2.3,-16.4,3.8,10.5,-5.6,·,·,·,·,·
C/C(=N\NC(=S)Nc1c(C)cccc1C)c1ccc(O)cc1,·,1.1,8.3,·,9.9,-14.3,·,·,·,·,·
CCCCNC(=O)C1C2C=CC3(CN(Cc4ccccc4Cl)C(=O)C13)O2 (configuration not stated),1.2,1.9,-18.1,2.0,1.3,9.7,·,·,·,·,·
CC1(C)C=C(c2ccc(O)cc2)CC(C)(C)N1,-0.4,20.0*,13.9,-1.5,22.6,35.6*,0.5,-0.7,-11.3,1.8,6.3
O=[N+]([O-])c1cc(Cl)cc(/C=N/Nc2nc3ccccc3s2)c1O,·,-0.5,-15.3,-1.8,24.3,27.9*,60.2*,68.1*,69.3*,62.7*,66.2*
C[N+](C)(C)CCN1C(=O)CSC1=O,·,-0.8,-2.4,·,26.9,82.5*,-3.2,-1.4,-1.6,0.8,1.9
COc1ccc(N2C(=O)C(CC(=O)Nc3ccc(Cl)cc3)N(NC(=O)c3cccc(F)c3)C2=S)cc1 (configuration not stated),·,-0.2,-21.9,·,52.0,0.4,·,·,·,·,·
CC(=O)c1cc(-c2ccccc2)n(CC(=O)NC2CCCC2)c1C,2.0,-0.5,-1.7,7.3,-5.8,-20.6,·,·,·,·,·
COC(=O)Cn1cc(C(=O)C(C)(C)C)c2ccccc21,·,0.6,-11.1,0.3,0.9,2.8,·,·,·,·,·
CCCCNS(=O)(=O)c1ccc(NC(=O)C(Sc2ccccc2)c2ccccc2)cc1 (configuration not stated),-4.5,2.2,-2.7,-2.3,17.1,29.3*,19.2,29.3,20.0*,24.9*,25.4*
CC1CCCCC1NS(=O)(=O)c1ccc(S(=O)(=O)NCc2ccncc2)cc1 (configuration not stated),-2.8,0.0,-24.2,-12.8,-3.4,37.4*,7.2,-23.7,-13.4,1.3,-0.3
CCOC(=O)Cn1c(=O)oc2cc(S(=O)(=O)Nc3ccc(F)cc3)ccc21,-1.5,1.6,-17.7,-10.7,31.3,35.8*,16.4,20.3,21.8*,33.0*,11.7*
CCc1ccc(C(=O)NN(C(=O)c2ccc(CC)cc2)C(C)(C)C)cc1,2.5,1.3,-4.1,-6.4,36.8,34.9*,43.6*,61.0*,57.6*,46.9*,33.6*
CCOC(=O)c1c(C)sc2c1N(C(=O)CCl)c1cc(Cl)ccc1S2,2.2,-1.4,4.2,1.6,47.7,38.2*,24.8,41.6,33.9*,3.8,8.7
O=C(C1c2ccccc2Oc2ccccc21)N1CCN(c2ccc(Cl)cc2)CC1,9.7,1.0,16.4,10.8,-15.0,-21.7,·,·,·,·,·
O=C(C1CCCO1)N1CCN(Cc2c(O)ccc3ccccc23)CC1 (configuration not stated),0.9,-0.9,-17.5,11.9,-2.6,5.8,·,·,·,·,·
CC1(C)Cc2c(cnn2-c2ccccc2)C(=O)/C1=N\NC(=O)c1ccccc1N,0.8,-4.0,-7.4,0.9,18.8,16.7,·,·,·,·,·
CCOC(=O)c1c(N2C(=O)Nc3ccccc3N2O)sc2c1CCCC2,3.8,-0.2,-19.3,-0.2,17.8,4.9,·,·,·,·,·
CCCCCn1c(C(Cc2ccccc2)NC(=O)COC)nc2ccccc21 (configuration not stated),3.3,1.9,2.8,6.5,15.5,11.9,·,·,·,·,·
O=[N+]([O-])c1ccccc1-c1cc(-c2cc(Cl)ccc2O)n[nH]1,-7.6,2.1,-32.5,-9.4,35.8,31.1*,49.6*,59.4*,52.0*,54.1*,60.4*
O=S(=O)(c1cccc(NC(=S)N2CCN(c3cccc(Cl)c3)CC2)c1)C(F)F,-2.5,2.4,-3.8,-4.5,7.5,30.5*,10.4,-1.4,6.6,12.8,16.7*
O=C(CN(c1cccc(C(F)(F)F)c1)S(=O)(=O)c1ccc(Cl)c([N+](=O)[O-])c1)NCc1ccc(F)cc1,-3.0,3.1,6.1,-11.5,39.4,35.5*,67.8*,84.7*,85.2*,64.0*,79.0*
SMILES,NPY Y2 blocker,S1P4 agonist,S1P4 antagonist,NPY Y1 blocker,NPY1 pot ag,NPY-Y2 PAM-ag,NPY-Y2 pot conf,NPY-Y1 potentiator,NPY-Y1 ag 2,CNGC inhibitor,Y2 agonist ctr
O=C(NCCSc1ccccc1)c1ccccc1Cl,1.5,0.2,-12.9,-3.4,-11.1,-12.6,·,·,·,·,·
O=C(CS(=O)(=O)c1ccccc1)c1ccc2c(c1)OCCO2,1.2,-0.1,-8.2,-0.8,4.4,10.7,·,·,·,·,·
Cc1cc(/C=N/NC(=O)Cn2c3ccccc3c(=O)c3ccccc32)c(C)n1-c1ccc(Cl)cc1,3.0,4.9,-16.6,-2.9,30.2,30.8*,28.9,32.5,-0.2,-12.4,19.9*
CS(=O)(=O)NCc1nnc(SCc2ccc(C(F)(F)F)cc2)o1,·,-1.1,-2.6,·,1.3,101.8*,2.0,1.7,-0.6,-3.4,7.7
Nc1ncnc2c1ncn2[C@@H]1O[C@H](CO)[C@@H](O)[C@H]1O,2.5,1.8,-16.7,-4.9,10.6,10.7,·,·,·,·,·
Cc1ccc(NC(=O)Nc2cccc([N+](=O)[O-])c2)cc1F,-2.8,3.3,-3.6,-3.3,30.7,31.6*,20.8,24.4,14.7,18.1,17.1*
COc1ccc(-c2csc(N3CCN(c4cc(C)nc5ccccc45)CC3)n2)cc1OC,·,-0.1,-4.8,7.6,-1.2,31.7*,40.4*,39.1,16.0,32.7*,29.2*
O=C(CCl)NC(=O)NC12CC3CC(CC(C3)C1)C2,1.4,-0.4,11.6,-12.9,30.8,40.8*,27.6,49.2*,34.6*,9.8,26.6*
N#CCN1CCCC(C(N)=O)C1 (configuration not stated),·,-0.3,-14.0,-3.9,8.5,-7.6,·,·,·,·,·
